Among the data in ChEMBL document CHEMBL3994605, “Synthesis and biological evaluation of curcumin inspired indole analogues as tubulin polymerization inhibitors” (Eur J Med Chem, 2017) are IC50 values, retold here.

Structures can show the parent of a compound that is named as a salt.

What all share (format): functional, cell-based
For one assay, the system named is HeLa. Briefly: Antiproliferative activity against human HeLa cells after 48 hrs by MTT assay. In a few lines:
(§1)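 MTT read-out. Cells were seeded at 5 × 10^3 per well in DMEM or RPMI with 10% FBS and grown 24 h at 37 °C in CO2. Compound dilutions in medium, with vehicle control, were then added for 48 h. MTT (0.5 mg/mL in medium) was given for 4 h, formazan was dissolved in DMSO, and A570 was read. IC50 was taken from concentration–response curves as mean ± SD of three experiments run in triplicate.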

The next assay relates to 4T1. Briefly: Antiproliferative activity against mouse 4T1 cells after 48 hrs by MTT assay. The conditions noted are these: 4T1, 48 h. The procedure, abridged: as §1
A general note: Tetrazolium assays rely on reduction of a dye to a coloured formazan, in cell work by metabolically active cells.

The test system of a further assay is MDA-MB-231. Description: Antiproliferative activity against human MDA-MB-231 cells after 48 hrs by MTT assay. To be noted: MDA-MB-231, 48 h. The procedure, abridged: as §1
The subject of a further assay is A549. Description: Antiproliferative activity against human A549 cells after 48 hrs by MTT assay. The conditions noted are these: A549, 48 h. In a few lines:
as §1

The subject of another assay is DU-145. Description: Antiproliferative activity against human DU145 cells after 48 hrs by MTT assay. The conditions noted are these: DU-145, 48 h. The procedure, abridged: as §1
The next assay has as its system HGC-27. Description: Antiproliferative activity against human HGC27 cells after 48 hrs by MTT assay. The conditions noted are these: HGC-27, 48 h. The procedure, abridged:
as §1

A further assay deals with BT-549. Briefly: Antiproliferative activity against human BT549 cells after 48 hrs by MTT assay. To be noted: BT-549, 48 h. In a few lines:
as §1

A further assay has as its system PC-3. Briefly: Antiproliferative activity against human PC3 cells after 48 hrs by MTT assay. To be noted: PC-3, 48 h. In a few lines:
as §1

As a reminder, the IC50 is the point on the concentration scale where inhibition reaches its midpoint. A higher IC50 goes with weaker potency. Regarding `COc1ccc(OC)c(/C=C/C(=O)/C=C/c2cn(Cc3ccc(C(F)(F)F)cc3)c3ccccc23)c1`, the IC50 with HeLa, in the assay on 4T1, with MDA-MB-231, in the assay with A549, in the assay on DU-145 and in the assay on HGC-27 was above 50 µM in each case. The half-maximal inhibitory concentration (IC50) in the assay with BT-549 and with PC-3 was above 50 µM throughout.

Regarding `COc1cc(OC)c(/C=C/C(=O)/C=C/c2cn(Cc3ccccc3)c3ccccc23)c(OC)c1`, the IC50 in the assay with HeLa is 50.1 µM; in the assay on 4T1, above 50 µM; in the assay with MDA-MB-231, above 50 µM; with A549, above 50 µM; in the assay on DU-145, above 50 µM; with HGC-27, above 50 µM. The 50% inhibitory concentration (IC50) with BT-549 and in the assay with PC-3 was above 50 µM in each case.

As for `O=C(/C=C/c1ccc(Cl)cc1)/C=C/c1c[nH]c2ccccc12`, the 50% inhibitory concentration (IC50) in the assay on HeLa is 25.2 µM; in the assay on 4T1, 40.2 µM; in the assay on MDA-MB-231, 50.2 µM; in the assay on A549, above 50 µM; with DU-145, above 50 µM; in the assay on HGC-27, 50 µM. Besides, the IC50 in the assay on BT-549 was 30.1 µM; in the assay on PC-3, above 50 µM.

Regarding `COc1ccc(/C=C/C(=O)/C=C/c2cn(Cc3ccc(OC(F)(F)F)cc3)c3ccccc23)cc1OC`, the IC50 in the assay on HeLa was 50.5 µM; in the assay with 4T1, above 50 µM; in the assay with MDA-MB-231, above 50 µM; with A549, above 50 µM; in the assay on DU-145 it was above 50 µM; in the assay with HGC-27 it was above 50 µM. The IC50 is 50.1 µM in the assay with BT-549 and above 50 µM with PC-3.

Turning to `CC[C@]1(O)C[C@H]2CN(CCc3c([nH]c4ccccc34)[C@@](C(=O)OC)(c3cc4c(cc3OC)N(C=O)[C@H]3[C@@](O)(C(=O)OC)[C@H](OC(C)=O)[C@]5(CC)C=CCN6CC[C@]43[C@@H]65)C2)C1` [VINCRISTINE SULFATE], the half-inhibitory concentration (IC50) in the assay on MDA-MB-231 was found to be 0.117 µM; in the assay on A549, 0.172 µM; with DU-145, 0.0723 µM; with BT-549 it was 0.0547 µM; in the assay on PC-3, 0.0276 µM.

Take `COc1ccc(OC)c(/C=C/C(=O)/C=C/c2cn(Cc3ccc(F)cc3)c3ccccc23)c1`: the IC50 was 50.9 µM with HeLa; above 50 µM in the assay on 4T1; above 50 µM in the assay with MDA-MB-231; above 50 µM in the assay with A549; above 50 µM in the assay on DU-145; above 50 µM in the assay on HGC-27. The IC50 in the assay on BT-549 is 50.1 µM; in the assay on PC-3 it was above 50 µM.

For `COc1ccc(OC)c(/C=C/C(=O)/C=C/c2cn(Cc3ccccc3)c3ccccc23)c1`, the half-inhibitory concentration (IC50) in the assay on HeLa, in the assay on 4T1, in the assay on MDA-MB-231, in the assay with A549, in the assay with DU-145 and in the assay with HGC-27 was above 50 µM in each case. In addition, the IC50 with BT-549 and with PC-3 was above 50 µM each time.

Regarding `COc1cc(OC)c(/C=C/C(=O)/C=C/c2cn(Cc3ccc(Cl)cc3)c3ccccc23)c(OC)c1`, the IC50 in the assay with HeLa was 40.9 µM; with 4T1, above 50 µM; with MDA-MB-231, above 50 µM; with A549, above 50 µM; with DU-145 it was above 50 µM; with HGC-27, above 50 µM. For the same compound, the half-maximal inhibitory concentration (IC50) in the assay on BT-549 and in the assay with PC-3 was above 50 µM each time.

Consider `COc1cc(/C=C/C(=O)CC(=O)/C=C/c2ccc(O)c(OC)c2)ccc1O` [CURCUMIN], for which the half-inhibitory concentration (IC50) in the assay with HeLa worked out at 25.4 µM; in the assay with MDA-MB-231, 15.8 µM; in the assay with DU-145 it was 28.4 µM; in the assay on BT-549, 24.9 µM; in the assay with PC-3, 12.2 µM.

On to `COc1ccc(/C=C/C(=O)/C=C/c2c[nH]c3ccccc23)cc1`, for which the IC50 in the assay with 4T1 turned out to be 21.6 µM; with MDA-MB-231 it was 32 µM; with A549, 45.1 µM; in the assay on DU-145 it was 13.6 µM; in the assay on HGC-27 it was 24 µM; in the assay with BT-549, 31.4 µM. Further, the concentration for half-maximal inhibition (IC50) in the assay on PC-3 turned out to be 3.51 µM.
